Assay results from PubChem BioAssay.
Calls of active or inactive are those of the source.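 Rule for the calls, unless noted: active = fluorescence slope after compound addition differing from the mean of all screened samples at 99.7% confidence, in either direction; inactive = the rest.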

Legend:
[1] = inhibitors of TNFa-induced NFkB p65 translocation, primary screen, imaging, HUVEC, MLSMR starter and 10KST1 sets (AID 438;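 active = inhibition above 20% together with a positive visual image hit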;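 note: compound added about 3h40 before a 20 min TNFalpha stimulation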;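 for inhibition: signal is the nuclear over cytoplasmic p65 intensity ratio per well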); settings: HUVEC TNFa-induced p65 nuclear translocation; cell count: measured here: nuclei count (cytotoxicity indicator), at 2.08 µM; inhibition: at 2 µM, stronger effect = higher value, 0% TNFa-plus-vehicle, 100% no-TNFa wells
[2] = endothelial E-selectin expression blockers – imaging, HUVEC, immunofluorescence, MLSMR starter and 10KST1 sets, primary screen (AID 487;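 active = visually confirmed hit in the image check and inhibition above 20%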;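 for inhibition: signal is fraction of cell area covered by stained E-selectin grains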;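 for nuclei count: 100% = median nuclei count of all wells on the same plate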); settings: HUVEC TNFalpha-induced E-selectin immunofluorescence imaging, at 2 µM; inhibition: stronger effect = higher value; nuclei count: measured here: cell number, toxicity
[3] = Primary imaging screen for DUSP6 inhibitors that restore phospho-Erk in transfected HeLa cells, chemical complementation (AID 609;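 active = compounds giving at least 50% inhibition in the cell-based MKP-3 phosphatase rescue imaging test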;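 for inhibition: phospho-Erk level distribution per well compared with pooled transfected vehicle control wells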); settings: HeLa MKP-3 transfected, phospho-Erk imaging KS statistic, at 10 µM, cells stimulated with TPA for 15 min
[4] = biological target: Dual specificity protein phosphatase 6 (Homo sapiens) (UniProt Q16828); experiment: as above; settings: HeLa MKP-3 transfected, phospho-Erk imaging KS statistic; at 10 µM; stronger effect = higher value; cells stimulated with TPA for 15 min
[5] = biological target: Voltage-gated potassium channel subunit beta-2 (Rattus norvegicus) (UniProt P62483); experiment: inhibitors of rat Kvbeta2 reductase activity – biochemical, NADPH fluorescence, primary screen (AID 622;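 active = fluorescence slope higher than the sample average by over 3 SD, cut at about -0.22 in these data, passing the limit was not always enough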;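 note: slope of raw intensity against log time taken from 70 to 1610 s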); settings: recombinant KvBeta, 4-cyanobenzaldehyde reduction, at 10 µM, stronger effect = higher value
[6] = biological target: Voltage-gated potassium channel subunit beta-2 (Rattus norvegicus) (UniProt P62483); experiment: enhancers of rat Kvbeta2 NADPH turnover – biochemical, NADPH fluorescence, primary screen (AID 623;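 active = NADPH fluorescence slope more negative than the mean of all samples by about 3 SD, 99.7% confidence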;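 note: fluorescence intensity change per second fitted from 20 to 320 s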); settings: Recombinant KvBeta, NADPH fluorescence decrease slope, 10 min; at 10 µM; stronger effect = lower value
[7] = biological target: Alpha-2C adrenergic receptor (Homo sapiens) (UniProt P18825); experiment: compounds altering alpha2C-coupled GIRK flux – cell-based, HEK293 alpha2C/GIRK1/2, thallium flux, primary screen (AID 624); settings: thallium flux BTC fluorescence, at 10 µM, actives lie on both sides;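 note: slope of fluorescence ratio to pre-addition baseline per second over 15 to 24 s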
[8] = inhibitors of larval lipid processing in zebrafish, primary screen, whole organism, PED6 fluorescence, gall bladder and intestine (AID 686;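 active = a full or partial loss of lipid-probe fluorescence in the fish gall bladder, intestine or both, judged by eye; inactive = no fluorescence loss, or compound toxic to the fish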;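 note: larvae 5 to 7 days old with five fish per well; signal comes from phospholipase A2 cleavage of quenched PED6 carried via bile; overnight exposure to compound and PED6 before scoring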); settings: Zebrafish larvae PED6 lipid processing, fluorescence scoring; screened at 20 µM (by protocol)
How it was run: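 Doses: 20 µM single dose. Test system: live zebrafish larvae aged 5-7 days, whole organism. Quantity: five larvae per well. Measured by: By-eye fluorescence microscopy. Reagent: ingested quenched lipid PED6 at 100 nM. Read-out: visual per-well fluorescence inhibition score. Times: overnight exposure of larvae to compound plus PED6.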

[9] = loss of swimming-algae plug formation – whole organism, Chlamydomonas reinhardtii, WT vs cilia-less mutant, absorbance, 96-well, primary screen (AID 463189;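 active = inhibition at or above 50% relative to wild type and mutant plate controls; inactive = inhibition below 50%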;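 note: 0% = wild type cc124 cells in DMSO and 100% = ciliumless bld1 mutant cells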); settings: Chlamydomonas reinhardtii gravitaxis, OD600 absorbance, 2 days; at 10 µM; stronger effect = higher value
[10] = measured here: cell density z-score
[11] = measured here: nuclear c-Myc green intensity z-score
[12] = measured here: nuclear pErk red intensity z-score, stronger effect = higher value

Chain of Alpha-2C adrenergic receptor (Homo sapiens) (P18825 whole entry, looked up): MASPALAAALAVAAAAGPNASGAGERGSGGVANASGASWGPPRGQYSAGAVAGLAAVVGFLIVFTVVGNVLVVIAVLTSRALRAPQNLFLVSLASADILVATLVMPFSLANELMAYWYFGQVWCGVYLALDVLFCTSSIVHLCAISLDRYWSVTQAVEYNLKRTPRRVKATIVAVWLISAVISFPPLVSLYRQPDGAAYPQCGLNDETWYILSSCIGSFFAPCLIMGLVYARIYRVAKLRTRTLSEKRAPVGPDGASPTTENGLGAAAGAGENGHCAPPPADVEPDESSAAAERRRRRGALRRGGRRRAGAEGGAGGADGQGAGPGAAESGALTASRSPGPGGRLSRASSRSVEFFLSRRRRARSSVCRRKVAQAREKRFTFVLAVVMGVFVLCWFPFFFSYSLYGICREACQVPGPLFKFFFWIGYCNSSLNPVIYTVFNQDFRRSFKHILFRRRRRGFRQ
Chain of Dual specificity protein phosphatase 6 (Homo sapiens) (Q16828 whole entry, looked up): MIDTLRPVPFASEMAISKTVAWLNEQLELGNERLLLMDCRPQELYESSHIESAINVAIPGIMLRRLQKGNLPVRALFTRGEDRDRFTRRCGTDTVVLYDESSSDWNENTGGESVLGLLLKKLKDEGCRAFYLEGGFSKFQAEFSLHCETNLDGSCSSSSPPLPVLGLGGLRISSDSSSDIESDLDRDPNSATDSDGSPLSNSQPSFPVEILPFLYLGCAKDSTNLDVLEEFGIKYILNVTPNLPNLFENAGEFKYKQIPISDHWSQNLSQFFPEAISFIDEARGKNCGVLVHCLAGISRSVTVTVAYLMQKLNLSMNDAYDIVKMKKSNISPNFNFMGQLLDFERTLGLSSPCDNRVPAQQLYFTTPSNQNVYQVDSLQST
Chain of Voltage-gated potassium channel subunit beta-2 (Rattus norvegicus) (P62483 whole entry, looked up): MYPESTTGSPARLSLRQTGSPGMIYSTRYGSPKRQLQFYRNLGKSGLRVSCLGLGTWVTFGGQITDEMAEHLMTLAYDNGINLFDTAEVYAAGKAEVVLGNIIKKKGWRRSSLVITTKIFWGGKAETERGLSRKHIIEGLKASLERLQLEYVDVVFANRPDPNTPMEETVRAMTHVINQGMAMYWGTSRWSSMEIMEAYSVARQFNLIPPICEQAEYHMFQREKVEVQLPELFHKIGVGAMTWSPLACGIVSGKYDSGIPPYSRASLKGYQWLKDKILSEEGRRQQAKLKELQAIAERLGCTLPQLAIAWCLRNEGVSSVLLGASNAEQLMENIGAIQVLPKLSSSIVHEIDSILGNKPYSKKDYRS

## CC(C)(C)c1ccc(C(=O)C=[N+]=[N-])cc1
[1]
  cell count: 519
  inhibition: -4.7% (inactive)
[2]
  inhibition: -112% (inactive)
  nuclei count: 60.8%
[3]; [10]
  z-score: -1.12
[3]; [11]
  z-score: -0.668
[3]; [12]
  z-score: -0.2
[4]
  inhibition: 3.97% (inactive)
[5]
  fluorescence slope: -0.524 (inactive)
[6]
  NADPH fluorescence slope: -6.4e-05 (inactive)
[7]
  slope: 0.00701 (inactive)
[8]
  outcome: inactive
[9]
  inhibition: 2.22% (inactive)

## O=C1C(=O)N(CCN2CCOCC2)C(c2ccccn2)/C1=C(/O)c1ccccc1 (configuration not stated)
[1]
  cell count: 382
  inhibition: -4.7% (inactive)
[2]
  inhibition: -87.4% (inactive)
  nuclei count: 107%
[3]; [10]
  z-score: -0.264
[3]; [11]
  z-score: 0.535
[3]; [12]
  z-score: -1.2
[4]
  inhibition: -0.159% (inactive)
[5]
  fluorescence slope: -0.432 (inactive)
[6]
  NADPH fluorescence slope: -1.4e-05 (inactive)
[7]
  slope: 0.00578 (inactive)
[8]
  outcome: inactive
[9]
  inhibition: -11.4% (inactive)

## COCCn1c(N)c(C(=O)NCC2CCCO2)c2nc3ccccc3nc21 (configuration not stated)
[1]
  cell count: 564
  inhibition: -8.3% (inactive)
[2]
  inhibition: -74.5% (inactive)
  nuclei count: 106%
[3]; [10]
  z-score: 0.365
[3]; [11]
  z-score: -2.02
[3]; [12]
  z-score: 0.128
[4]
  inhibition: -11.5% (inactive)
[5]
  fluorescence slope: -0.0102 (inactive)
[6]
  NADPH fluorescence slope: 7e-06 (inactive)
[7]
  slope: 0.00477 (inactive)
[8]
  outcome: inactive
[9]
  inhibition: 26.2% (inactive)

## CCCCCc1nc2sc3c(c2c(=O)n1N)CCC3
[1]
  cell count: 632
  inhibition: -11.1% (inactive)
[2]
  inhibition: 46.3% (inactive)
  nuclei count: 166%
[3]; [10]
  z-score: -1.49
[3]; [11]
  z-score: 2.03
[3]; [12]
  z-score: 1.67
[4]
  inhibition: -9.7% (inactive)
[5]
  fluorescence slope: -0.507 (inactive)
[6]
  NADPH fluorescence slope: -0.000102 (inactive)
[7]
  slope: 0.00473 (inactive)
[8]
  outcome: inactive
[9]
  inhibition: 68.1% (active)

## C=C(C)CSC1=C(C#N)C(c2ccsc2)CC(=O)N1 (configuration not stated)
[1]
  cell count: 486
  inhibition: -5% (inactive)
[2]
  inhibition: 8.3% (inactive)
  nuclei count: 121%
[3]; [10]
  z-score: -1
[3]; [11]
  z-score: -0.892
[3]; [12]
  z-score: 0.991
[4]
  inhibition: -5.89% (inactive)
[5]
  fluorescence slope: -0.512 (inactive)
[6]
  NADPH fluorescence slope: -6.2e-05 (inactive)
[7]
  slope: 0.00453 (inactive)
[8]
  outcome: inactive
[9]
  inhibition: 13% (inactive)

## CC(C)(C)n1nnc(CCc2nnn(C(C)(C)C)n2)n1
[1]
  cell count: 276
  inhibition: -17.8% (inactive)
[2]
  inhibition: -32.2% (inactive)
  nuclei count: 104%
[3]; [10]
  z-score: 0.0896
[3]; [11]
  z-score: 1.07
[3]; [12]
  z-score: -0.74
[4]
  inhibition: 10.5% (inactive)
[5]
  fluorescence slope: -0.44 (inactive)
[6]
  NADPH fluorescence slope: -0.000126 (inactive)
[7]
  slope: 0.00595 (inactive)
[8]
  outcome: inactive
[9]
  inhibition: -11.8% (inactive)

## COC(=O)CN1C2(C#N)CCCCC2CC2CCCCC21C#N (configuration not stated)
[1]
  cell count: 420
  inhibition: -8.8% (inactive)
[2]
  inhibition: -128% (inactive)
  nuclei count: 153%
[3]; [10]
  z-score: -0.336
[3]; [11]
  z-score: -0.947
[3]; [12]
  z-score: -0.0966
[4]
  inhibition: 3.66% (inactive)
[5]
  fluorescence slope: -0.504 (inactive)
[6]
  NADPH fluorescence slope: -9.5e-05 (inactive)
[7]
  slope: 0.00451 (inactive)
[8]
  outcome: inactive
[9]
  inhibition: 45.5% (inactive)

## CCCCNC(=O)N1CCOCCOCCN(C(=O)NCCCC)CCOCCOCC1
[1]
  cell count: 546
  inhibition: -15.4% (inactive)
[2]
  inhibition: -120% (inactive)
  nuclei count: 144%
[3]; [10]
  z-score: 1.2
[3]; [11]
  z-score: -1.56
[3]; [12]
  z-score: 0.0473
[4]
  inhibition: 3.97% (inactive)
[5]
  fluorescence slope: -0.526 (inactive)
[6]
  NADPH fluorescence slope: -2.2e-05 (inactive)
[7]
  slope: 0.00599 (inactive)
[8]
  outcome: inactive
[9]
  inhibition: 17.8% (inactive)

## Cc1ccc(-c2ccccc2NC(=O)C2C3C=CC(C3)C2C(=O)O)o1 (configuration not stated)
[1]
  cell count: 553
  inhibition: -2.2% (inactive)
[2]
  inhibition: -4.5% (inactive)
  nuclei count: 154%
[3]; [10]
  z-score: 0.45
[3]; [11]
  z-score: -0.671
[3]; [12]
  z-score: -0.083
[4]
  inhibition: 14% (inactive)
[5]
  fluorescence slope: -0.352 (inactive)
[6]
  NADPH fluorescence slope: 5.5e-06 (inactive)
[7]
  slope: 0.00466 (inactive)
[8]
  outcome: inactive
[9]
  inhibition: 7.64% (inactive)

## Cc1cccc(N)c1SC1CCCCC1O (configuration not stated)
[1]
  cell count: 420
  inhibition: -5.2% (inactive)
[2]
  inhibition: -79.6% (inactive)
  nuclei count: 131%
[3]; [10]
  z-score: 0.781
[3]; [11]
  z-score: -1.44
[3]; [12]
  z-score: -1.09
[4]
  inhibition: 23.9% (inactive)
[5]
  fluorescence slope: -0.46 (inactive)
[6]
  NADPH fluorescence slope: -2.2e-05 (inactive)
[7]
  slope: 0.00629 (inactive)
[8]
  outcome: inactive
[9]
  inhibition: 15% (inactive)

## Clc1ccccc1-c1nn2c(-c3ccccn3)nnc2s1
[1]
  cell count: 603
  inhibition: -6.7% (inactive)
[2]
  inhibition: -82.4% (inactive)
  nuclei count: 167%
[3]; [10]
  z-score: 0.327
[3]; [11]
  z-score: 0.132
[3]; [12]
  z-score: -0.483
[4]
  inhibition: -0.674% (inactive)
[5]
  fluorescence slope: -0.404 (inactive)
[6]
  NADPH fluorescence slope: -0.000155 (inactive)
[7]
  slope: 0.00777 (inactive)
[8]
  outcome: inactive
[9]
  inhibition: 48.8% (inactive)

## COc1cccc(C2/C(=C(\O)c3ccc4c(c3)OCCO4)C(=O)C(=O)N2CCN(C)C)c1 (configuration not stated)
[1]
  cell count: 509
  inhibition: -0.6% (inactive)
[2]
  inhibition: -108% (inactive)
  nuclei count: 138%
[3]; [10]
  z-score: 1
[3]; [11]
  z-score: -0.131
[3]; [12]
  z-score: -0.387
[4]
  inhibition: 17.5% (inactive)
[5]
  fluorescence slope: -0.546 (inactive)
[6]
  NADPH fluorescence slope: -3.2e-05 (inactive)
[7]
  slope: 0.00546 (inactive)
[8]
  outcome: inactive
[9]
  inhibition: -11.2% (inactive)

## Cn1c(=O)c2c(nc(SCCN3CCCCC3)n2Cc2ccc(Cl)cc2)n(C)c1=O
[1]
  cell count: 498
  inhibition: -3.7% (inactive)
[2]
  inhibition: -203% (inactive)
  nuclei count: 140%
[3]; [10]
  z-score: 0.51
[3]; [11]
  z-score: -0.662
[3]; [12]
  z-score: -1.54
[4]
  inhibition: 21% (inactive)
[5]
  fluorescence slope: -0.526 (inactive)
[6]
  NADPH fluorescence slope: -1.5e-05 (inactive)
[7]
  slope: 0.00528 (inactive)
[8]
  outcome: inactive
[9]
  inhibition: 104% (active)

## O=C(NCCN1CCOCC1)c1cc2n(n1)C(C(F)(F)F)CC(c1ccc(F)cc1)N2 (configuration not stated)
[1]
  cell count: 341
  inhibition: -2.3% (inactive)
[2]
  inhibition: -22.1% (inactive)
  nuclei count: 104%
[3]; [10]
  z-score: -1.73
[3]; [11]
  z-score: 1.46
[3]; [12]
  z-score: -0.339
[4]
  inhibition: 7.48% (inactive)
[5]
  fluorescence slope: -0.529 (inactive)
[6]
  NADPH fluorescence slope: -9.5e-05 (inactive)
[7]
  slope: 0.00574 (inactive)
[8]
  outcome: inactive
[9]
  inhibition: -15.3% (inactive)
